Measurements of several laboratories.
Read-out: cell growth or viability

The CC50 of `NC(=NCc1ccccc1)NC(=O)c1nc(Cl)c(N)nc1N` is reported as 44.5 µM (BHK-21; CCK-8; 48 h).
With `COc1cccc2c1C(=O)c1c(O)c3c(c(O)c1C2=O)C[C@@](O)(C(=O)CO)C[C@@H]3O[C@H]1C[C@H](N)[C@H](O)[C@H](C)O1` the CC50 was 9.6 µM (Vero; MTT; 72 h).
For `CC1=NN(c2ccc(C)c(C)c2)C(=O)/C1=N\Nc1cccc(-c2cccc(C(=O)O)c2)c1O`, the CC50 was 104 µM (BHK-21; CCK-8; 48 h).
`NS(=O)(=O)c1ccc(-c2ccc(Nc3ccc(Cl)cc3)cc2)cc1` has a viability of 60% (BHK-21; MTT; 100 µM).
With `Cc1cc(-c2ccc(/N=N/c3ccc4c(S(=O)(=O)O)cc(S(=O)(=O)O)c(N)c4c3O)c(C)c2)ccc1/N=N/c1ccc2c(S(=O)(=O)O)cc(S(=O)(=O)O)c(N)c2c1O` the CC50 was 242 µM (BHK-21; CCK-8; 48 h).
For `Cc1cc(C)cc(Nc2ccc(-c3ccc(S(N)(=O)=O)cc3)cc2)c1`, the viability was 88% (BHK-21; MTT; 100 µM).
`O=C1C(=O)c2cccnc2-c2ncccc21` gave a CC50 of > 200 µM (Vero; MTT; 72 h).
`COC(=O)c1ccc(Nc2ccc(-c3ccc(S(N)(=O)=O)cc3)cc2)cc1` has a viability of 68% (BHK-21; MTT; 100 µM).
The viability of `CNC(=N)NCCC[C@H](N)C(=O)O` is reported as > 85% (RAW264.7; MTT; 250 µg/mL, 24 h, LPS-stimulated).
`Nc1nc2c(ncn2COCCO)c(=O)[nH]1` has a CC50 of 320 µM (Vero; MTT; 48 h).
`O=C(C1CCCCC1)N1CC(=O)N2CCc3ccccc3C2C1` (centres unmarked) has a CC50 of > 200 µM (Vero; MTT; 72 h).
